Measurements from paper PMC2738596 (Biochimica et biophysica acta, 2008).
“Also recorded” adds a separate entry of the source. Like-named read-outs stand apart in the source and are kept apart here. Ends that are not written are not given here.

Experiments:
cardiac RyR2 [1] = target: T1, cardiac RyR2 (Canis lupus familiaris, UniProt A0A8I3MT21); test: Induction of subconductance states; assay type: biochemical, dog
Outline: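 Dog ventricular SR microsomes fused into PE/PS/PC (5:4:1) bilayers. Solutions: cis HEPES 250 mM/Tris 118 mM, trans HEPES 250 mM/Ca(OH)2 53 mM, pH 7.4. Cytosolic Ca2+ buffered with BAPTA/dibromo-BAPTA; Ca2+/caffeine-activated channel; peptide added cis. Four-minute records were filtered at 500 Hz (Vm ≥0) or 400 Hz (Vm <0). P_substate = substate time/total time, scored frame-by-frame (100 ms frames, events >3 ms) or from Gaussian-fitted all-points histograms. Paired t-test.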

ryanodine-modified RyR2 = ryanodine-modified RyR2 (Canis lupus familiaris, UniProt A0A8I3MT21); test: Peptide/IpTxA action on ryanodine-modified RyR2 in planar lipid bilayers; assay type: biochemical, dog
RyR2 with IpTxA = test: Interaction of peptides with IpTxA-modified RyR2 in planar lipid bilayers; assay type: biochemical, dog; details: for apparent dissociation constant from RyR2 (1/dwell time): 500 µM KIFMK
Outline: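 Dog cardiac RyR2 was recorded in planar bilayers with HEPES-Ca2+ trans and HEPES-Tris cis at pH 7.4, Ca2+/caffeine-activated, with cytosolic IpTxA at 50 nM and Vm +10 mV. Peptide was then added cis. Block events (dwell time, number, P_block = fraction of time at baseline) were scored frame-by-frame on 4-min records, separately during full openings and during IpTxA-induced substates. Means ± S.E.M.; paired t-test.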

cardiac RyR2 [2] = target: T1, cardiac RyR2; assay type: biochemical, dog
RyR2 (ryanodol-modified) = RyR2 (ryanodol-modified) (Canis lupus familiaris, UniProt A0A8I3MT21); assay type: biochemical, dog; details: for probability of ryanodol-induced modification: n=5 paired (Fig. 6)
SR microsomes = details: ref [19], [26], [55]; cited from earlier work
RyRs = details: ryanodine locks channels open; ref [3], [45]; cited from earlier work
[3] = 500 µM KIFMK, frame by frame analysis
[4] = Shaker B 2 µM n=4, KIFMK 500 µM n=8
[5] = IpTxA plus ryanodol, +10 mV, 40 min
[6] = ryanodol, control before IpTxA (Fig. 7A, B)

T1 sequence (A0A8I3MT21 1-4967): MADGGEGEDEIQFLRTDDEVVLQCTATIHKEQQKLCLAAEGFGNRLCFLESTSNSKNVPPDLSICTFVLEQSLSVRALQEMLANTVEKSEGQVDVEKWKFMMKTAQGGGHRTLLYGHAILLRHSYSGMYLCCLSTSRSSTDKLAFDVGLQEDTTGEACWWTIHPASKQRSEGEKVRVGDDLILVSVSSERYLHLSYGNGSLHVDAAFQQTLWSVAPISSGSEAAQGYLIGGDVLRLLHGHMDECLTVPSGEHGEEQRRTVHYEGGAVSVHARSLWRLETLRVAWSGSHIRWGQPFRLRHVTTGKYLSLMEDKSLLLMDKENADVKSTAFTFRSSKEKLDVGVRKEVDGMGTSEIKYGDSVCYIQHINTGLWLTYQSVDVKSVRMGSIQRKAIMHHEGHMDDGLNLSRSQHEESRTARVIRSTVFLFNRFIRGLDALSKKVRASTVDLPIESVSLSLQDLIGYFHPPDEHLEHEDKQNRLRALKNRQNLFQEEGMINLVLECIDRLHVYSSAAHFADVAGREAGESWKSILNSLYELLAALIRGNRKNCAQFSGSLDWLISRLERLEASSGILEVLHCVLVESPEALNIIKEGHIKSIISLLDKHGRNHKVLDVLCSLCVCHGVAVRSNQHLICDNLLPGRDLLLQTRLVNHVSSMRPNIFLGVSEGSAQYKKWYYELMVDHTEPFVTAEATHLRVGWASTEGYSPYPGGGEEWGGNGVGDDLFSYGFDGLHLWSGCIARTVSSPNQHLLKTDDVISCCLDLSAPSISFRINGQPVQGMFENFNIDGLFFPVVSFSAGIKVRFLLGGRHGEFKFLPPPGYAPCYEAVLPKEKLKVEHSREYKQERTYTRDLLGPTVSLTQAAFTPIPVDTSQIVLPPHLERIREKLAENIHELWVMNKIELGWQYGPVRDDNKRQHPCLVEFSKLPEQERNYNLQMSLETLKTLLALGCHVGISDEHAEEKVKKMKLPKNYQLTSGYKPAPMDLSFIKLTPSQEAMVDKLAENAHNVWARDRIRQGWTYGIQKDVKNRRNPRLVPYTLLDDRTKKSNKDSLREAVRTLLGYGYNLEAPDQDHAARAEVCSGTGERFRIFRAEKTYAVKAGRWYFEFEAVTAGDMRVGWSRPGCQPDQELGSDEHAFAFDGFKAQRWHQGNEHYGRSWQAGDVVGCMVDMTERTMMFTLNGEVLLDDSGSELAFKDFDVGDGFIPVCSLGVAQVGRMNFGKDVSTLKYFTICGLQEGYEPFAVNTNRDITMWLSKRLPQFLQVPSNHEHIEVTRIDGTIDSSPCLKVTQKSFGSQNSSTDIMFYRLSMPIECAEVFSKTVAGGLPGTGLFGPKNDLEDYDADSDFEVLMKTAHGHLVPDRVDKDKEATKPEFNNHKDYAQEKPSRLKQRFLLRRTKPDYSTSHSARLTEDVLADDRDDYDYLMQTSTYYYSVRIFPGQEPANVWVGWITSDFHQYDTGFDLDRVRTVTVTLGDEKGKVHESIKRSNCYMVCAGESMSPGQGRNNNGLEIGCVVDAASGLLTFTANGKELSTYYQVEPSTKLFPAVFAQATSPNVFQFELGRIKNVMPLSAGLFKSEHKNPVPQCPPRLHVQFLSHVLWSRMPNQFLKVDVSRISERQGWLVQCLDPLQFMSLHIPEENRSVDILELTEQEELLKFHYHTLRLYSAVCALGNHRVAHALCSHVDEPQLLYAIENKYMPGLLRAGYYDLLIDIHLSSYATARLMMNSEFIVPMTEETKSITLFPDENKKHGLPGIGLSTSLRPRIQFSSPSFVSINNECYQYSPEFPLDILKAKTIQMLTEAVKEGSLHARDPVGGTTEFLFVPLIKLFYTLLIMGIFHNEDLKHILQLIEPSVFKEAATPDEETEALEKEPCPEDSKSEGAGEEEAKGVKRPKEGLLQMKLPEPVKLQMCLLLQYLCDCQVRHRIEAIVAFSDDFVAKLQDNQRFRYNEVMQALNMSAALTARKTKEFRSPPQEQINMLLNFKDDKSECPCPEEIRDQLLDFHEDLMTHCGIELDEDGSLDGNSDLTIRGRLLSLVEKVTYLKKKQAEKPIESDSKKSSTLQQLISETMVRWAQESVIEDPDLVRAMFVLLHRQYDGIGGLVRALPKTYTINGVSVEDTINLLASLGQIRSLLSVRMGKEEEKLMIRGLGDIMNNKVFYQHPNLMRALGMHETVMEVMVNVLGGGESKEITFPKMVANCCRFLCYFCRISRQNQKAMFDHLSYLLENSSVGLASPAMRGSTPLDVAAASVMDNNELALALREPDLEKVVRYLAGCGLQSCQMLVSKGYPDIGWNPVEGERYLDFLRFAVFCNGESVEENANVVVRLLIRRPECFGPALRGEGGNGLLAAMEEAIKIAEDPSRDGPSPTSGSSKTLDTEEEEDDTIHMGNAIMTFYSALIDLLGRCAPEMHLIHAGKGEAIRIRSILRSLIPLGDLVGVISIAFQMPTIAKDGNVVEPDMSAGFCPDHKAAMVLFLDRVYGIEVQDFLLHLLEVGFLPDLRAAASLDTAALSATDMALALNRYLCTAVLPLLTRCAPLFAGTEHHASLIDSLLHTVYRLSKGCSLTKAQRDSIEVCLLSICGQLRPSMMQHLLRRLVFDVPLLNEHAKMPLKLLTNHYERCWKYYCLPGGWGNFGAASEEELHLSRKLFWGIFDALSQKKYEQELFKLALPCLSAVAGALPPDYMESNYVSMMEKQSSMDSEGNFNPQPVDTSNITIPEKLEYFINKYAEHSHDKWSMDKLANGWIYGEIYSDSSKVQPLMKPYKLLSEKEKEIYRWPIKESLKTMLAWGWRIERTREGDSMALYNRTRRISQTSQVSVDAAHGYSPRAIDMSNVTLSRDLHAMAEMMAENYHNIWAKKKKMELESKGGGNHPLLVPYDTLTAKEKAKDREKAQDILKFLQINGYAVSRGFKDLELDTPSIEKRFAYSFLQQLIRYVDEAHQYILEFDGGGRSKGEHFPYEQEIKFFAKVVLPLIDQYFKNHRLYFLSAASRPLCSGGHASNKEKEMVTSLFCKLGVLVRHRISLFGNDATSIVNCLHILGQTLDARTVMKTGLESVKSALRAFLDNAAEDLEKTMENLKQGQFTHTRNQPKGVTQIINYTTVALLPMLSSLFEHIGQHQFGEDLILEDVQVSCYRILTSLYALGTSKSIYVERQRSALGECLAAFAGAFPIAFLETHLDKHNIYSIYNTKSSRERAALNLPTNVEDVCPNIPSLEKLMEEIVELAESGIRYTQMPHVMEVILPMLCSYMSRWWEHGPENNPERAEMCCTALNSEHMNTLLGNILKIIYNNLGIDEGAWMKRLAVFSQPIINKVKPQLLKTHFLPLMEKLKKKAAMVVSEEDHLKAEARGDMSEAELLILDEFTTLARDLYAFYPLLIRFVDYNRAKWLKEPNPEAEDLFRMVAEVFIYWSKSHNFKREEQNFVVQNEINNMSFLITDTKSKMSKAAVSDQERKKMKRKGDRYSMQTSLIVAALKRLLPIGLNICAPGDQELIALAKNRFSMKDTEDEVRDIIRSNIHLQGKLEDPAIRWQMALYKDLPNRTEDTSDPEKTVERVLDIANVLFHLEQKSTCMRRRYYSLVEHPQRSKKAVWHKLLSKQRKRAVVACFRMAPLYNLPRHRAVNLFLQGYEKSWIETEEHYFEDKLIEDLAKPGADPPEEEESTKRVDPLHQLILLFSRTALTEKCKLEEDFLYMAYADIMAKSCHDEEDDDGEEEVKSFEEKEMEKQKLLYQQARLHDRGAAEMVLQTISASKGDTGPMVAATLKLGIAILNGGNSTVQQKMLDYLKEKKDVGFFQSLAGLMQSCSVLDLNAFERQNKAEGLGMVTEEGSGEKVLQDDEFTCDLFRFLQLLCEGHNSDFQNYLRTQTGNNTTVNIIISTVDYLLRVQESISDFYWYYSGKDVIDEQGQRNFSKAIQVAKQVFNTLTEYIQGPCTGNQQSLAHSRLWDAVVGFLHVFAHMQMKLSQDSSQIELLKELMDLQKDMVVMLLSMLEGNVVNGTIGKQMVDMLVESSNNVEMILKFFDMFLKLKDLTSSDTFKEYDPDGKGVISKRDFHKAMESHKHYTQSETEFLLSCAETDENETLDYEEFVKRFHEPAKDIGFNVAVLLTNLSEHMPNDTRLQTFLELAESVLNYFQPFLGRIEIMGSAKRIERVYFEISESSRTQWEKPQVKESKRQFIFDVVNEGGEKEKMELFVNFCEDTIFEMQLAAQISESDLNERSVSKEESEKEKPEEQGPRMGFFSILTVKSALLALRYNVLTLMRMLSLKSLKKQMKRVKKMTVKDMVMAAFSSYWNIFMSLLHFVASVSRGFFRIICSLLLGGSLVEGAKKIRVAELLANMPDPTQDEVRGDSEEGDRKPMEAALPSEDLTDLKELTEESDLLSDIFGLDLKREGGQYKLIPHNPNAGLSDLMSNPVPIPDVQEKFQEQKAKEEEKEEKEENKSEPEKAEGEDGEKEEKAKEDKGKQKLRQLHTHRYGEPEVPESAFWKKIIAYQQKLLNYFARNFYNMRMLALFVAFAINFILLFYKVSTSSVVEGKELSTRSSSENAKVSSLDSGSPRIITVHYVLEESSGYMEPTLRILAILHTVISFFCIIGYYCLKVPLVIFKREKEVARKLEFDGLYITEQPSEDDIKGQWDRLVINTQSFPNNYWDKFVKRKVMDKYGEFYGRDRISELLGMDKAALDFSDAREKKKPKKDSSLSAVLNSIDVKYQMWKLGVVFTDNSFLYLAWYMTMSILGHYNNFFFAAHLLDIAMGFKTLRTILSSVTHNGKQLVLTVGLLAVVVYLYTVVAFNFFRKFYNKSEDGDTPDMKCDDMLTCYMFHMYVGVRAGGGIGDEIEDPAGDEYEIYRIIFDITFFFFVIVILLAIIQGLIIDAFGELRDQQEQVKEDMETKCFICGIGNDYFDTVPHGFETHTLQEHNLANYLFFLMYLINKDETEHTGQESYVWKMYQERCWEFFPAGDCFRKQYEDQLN
RyR2 (ryanodol-modified), sequence (A0A8I3MT21 1-4967): as above
ryanodine-modified RyR2, sequence (A0A8I3MT21 1-4967): as above

## CC[C@H](C)[C@H](NC(=O)[C@H](CCCCN)NC(C)=O)C(=O)N[C@@H](Cc1ccccc1)C(=O)N[C@@H](CCSC)C(=O)N[C@@H](CCCCN)C(N)=O [KIFMK, acetyl-KIFMK-amide]
Cardiac RyR2 [1]; 500 µM KIFMK vs before addition, n=5 paired observations
  increase in frequency of substates: 37 ± 9 times
Cardiac RyR2 [1]; [3]
  substate level 1, of full conductance: ~ 27.3 ± 0.3%
  substate level 2, of full conductance: ~48.6 ± 0.7%
  substate level 3, of full conductance: ~72.3 ± 0.5%
Cardiac RyR2 [1]; 500 µM KIFMK, n=5 paired observations, control 0.9 ± 0.3
  frequency of substates: 22.1 ± 4.4 events/min
Cardiac RyR2 [1]; KIFMK, n=8
  substate amplitude level 1, in the absence of ryanodine: 27 ± 1%
  substate amplitude level 3, in the absence of ryanodine: 74 ± 2%
Cardiac RyR2 [1]; discussion summary
  substate level, ~30% of full RyR2 conductance: ~ 30%
  substate level, ~50% of full RyR2 conductance: ~50%
  substate level, ~70% of full RyR2 conductance: ~70%
ryanodine-modified RyR2; KIFMK 500 µM
  predominant substate level, of the ryanodine-modified conductance: ~ 52%
ryanodine-modified RyR2; KIFMK 500 µM, ryanodine-modified, n=6
  block dwell time: 29.9 ± 10.5 ms
ryanodine-modified RyR2; KIFMK 500 µM, n=6
  increase of block dwell time with ryanodine: 316 ± 62%
ryanodine-modified RyR2; [4]
  substate amplitude level 1, of full openings of ryanodine-modified channel: 31 ± 1%
  substate amplitude level 2, of full openings of ryanodine-modified channel: 51 ± 1%
  substate amplitude level 3, of full openings of ryanodine-modified channel: 75 ± 1%
ryanodine-modified RyR2; in the presence of ryanodine
  decrease of probability of block on changing 0 mV to +20 mV: 83%
  decrease of probability of substates on changing 0 mV to +20 mV: 61%
RyR2 with IpTxA; 50 nM IpTxA, +10 mV, Peptide A 20 µM, Shaker B 40 µM, KIFMK 500 µM
  action during IpTxA-induced substates versus full openings: able to block the IpTxA-modified channel; also recorded: the probability of blocking the channels was significantly lower during IpTxA-induced substates than during full openings
RyR2 with IpTxA; during IpTxA substates, 50 nM IpTxA, +10 mV
  apparent dissociation constant from RyR2 (1/dwell time): 3.1 s⁻¹
RyR2 with IpTxA; during full openings, 50 nM IpTxA, +10 mV
  apparent dissociation constant from RyR2 (1/dwell time): 166 s⁻¹
RyR2 with IpTxA; ryanodine-modified RyR2 with IpTxA, results not shown
  action during IpTxA-ryanodine sub-substates: only induced some block events
Cardiac RyR2 [2]; 0 mV
  duration of block events: intermediate duration
Cardiac RyR2 [2]; 0 mV, Peptide A n=4, KIFMK n=6, mean ± SEM
  mean duration of block events: 5.3 ± 0.3 ms
Cardiac RyR2 [2]; Woodhull fit, z = 6 Peptide A, 7 Shaker B, 2 KIFMK
  d (fraction of the membrane potential acting at the site): 1.2 ± 0.3

## Cn1c(=O)c2c(ncn2C)n(C)c1=O [caffeine]
Cardiac RyR2 [2]; most channels, Ca2+ 10 µM + caffeine 5 mM, before peptides
  Po with Ca2+ and caffeine: > 0.9

## CC(C)[C@@]1(O)[C@@H](O)[C@@]2(O)[C@@]3(C)C[C@]4(O)O[C@@]5([C@H](O)[C@@H](C)CC[C@]35O)[C@@]2(O)[C@]14C [ryanodol]
RyR2 (ryanodol-modified); 50 nM IpTxA
  probability of R (ryanodol alone) after IpTxA: decreased dramatically
RyR2 (ryanodol-modified); 20 µM ryanodol, 0 mV, before Peptide A
  probability of ryanodol-induced modification: 0.58 ± 0.04
RyR2 (ryanodol-modified); 20 µM ryanodol, 0 mV, with 5 µM Peptide A
  probability of ryanodol-induced modification: 0.76 ± 0.05
RyR2 (ryanodol-modified); 20 µM ryanodol, 5 µM Peptide A, 0 mV
  action on ryanodol-modified RyR2 or on ryanodol binding: increased dwell times for ryanodol-modified states
RyR2 (ryanodol-modified); [5]
  number of R substate events: 98 events
  number of transitions R→Open: 5 times
  number of transitions i→R+i: 6 times
RyR2 (ryanodol-modified); n=6
  decrease of probability of ryanodol modification from 0 to +20 mV: 52 ± 11%
RyR2 (ryanodol-modified); ryanodol binding to IpTxA-modified channel, +10 mV
  relative rate of transition i→R+i: 14.6
RyR2 (ryanodol-modified); ryanodol binding to open channel, +10 mV
  relative rate of transition Open→R: 130
RyR2 (ryanodol-modified); ryanodol dissociation with IpTxA bound, +10 mV
  relative rate of transition R+i→i: 144
RyR2 (ryanodol-modified); ryanodol first, then IpTxA, +10 mV
  preferred sequence of binding Open→R→R+i, share of cases: 93%
RyR2 (ryanodol-modified); [6]
  probability of full opening: ~ 80%
  probability of ryanodol state: ~ 20%
RyR2 (ryanodol-modified); with 50 nM IpTxA, all voltages tested but +30 mV
  total probability of ryanodol binding (R and R+i), increased: ~ 40%

## TSAQKAKAEERKRRKMSRGL [Peptide A]
SR microsomes
  [3H] ryanodine binding to SR microsomes: enhances [^3H] ryanodine binding to SR microsomes

## ryanodine
ryanodine-modified RyR2; 2 µM ryanodine
  effect of ryanodine on channel gating: channels are locked open; closures are brief and extremely rare
RyRs
  slope conductance of modified state, of full openings: ~ 40%
